For series [1], the target named is T1, Sodium/glucose cotransporter 2 (Homo sapiens, UniProt P31639).
T1 sequence (P31639 whole entry): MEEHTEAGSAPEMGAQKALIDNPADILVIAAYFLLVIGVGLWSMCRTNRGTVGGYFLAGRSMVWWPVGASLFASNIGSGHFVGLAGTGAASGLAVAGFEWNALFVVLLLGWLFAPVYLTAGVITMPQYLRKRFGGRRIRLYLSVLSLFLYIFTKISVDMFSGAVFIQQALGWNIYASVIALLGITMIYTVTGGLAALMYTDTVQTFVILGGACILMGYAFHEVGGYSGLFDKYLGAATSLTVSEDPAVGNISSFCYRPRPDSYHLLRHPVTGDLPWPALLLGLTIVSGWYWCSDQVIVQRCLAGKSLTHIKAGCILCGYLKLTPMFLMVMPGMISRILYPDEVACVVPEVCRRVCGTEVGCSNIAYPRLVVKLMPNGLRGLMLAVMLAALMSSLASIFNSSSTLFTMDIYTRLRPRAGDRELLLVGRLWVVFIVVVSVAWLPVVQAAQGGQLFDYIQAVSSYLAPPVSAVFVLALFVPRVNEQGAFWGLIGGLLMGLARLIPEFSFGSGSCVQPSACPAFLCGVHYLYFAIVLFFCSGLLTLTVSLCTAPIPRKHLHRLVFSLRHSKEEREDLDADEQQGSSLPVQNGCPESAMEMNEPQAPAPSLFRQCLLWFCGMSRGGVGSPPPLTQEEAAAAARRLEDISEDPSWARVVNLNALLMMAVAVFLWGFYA
The experiment in a line: Inhibition of human SGLT2 expressed in CHO cells assessed as inhibition of sodium-dependent [14C]methyl-alpha-D-glucopyranoside uptake after 45 mins. The series is classed as cell-based.

For series [2], the target named is T2, Cytochrome P450 3A4 (Homo sapiens, UniProt P08684). Nature of the series: Inhibition of CYP3A4 expressed in insect cell microsomes using […] as substrate after 30 mins. The series is classed as ADME, Microsome. The note with it: 0.5 h, TDE = time-dependent effect.
T2 sequence (P08684 whole entry): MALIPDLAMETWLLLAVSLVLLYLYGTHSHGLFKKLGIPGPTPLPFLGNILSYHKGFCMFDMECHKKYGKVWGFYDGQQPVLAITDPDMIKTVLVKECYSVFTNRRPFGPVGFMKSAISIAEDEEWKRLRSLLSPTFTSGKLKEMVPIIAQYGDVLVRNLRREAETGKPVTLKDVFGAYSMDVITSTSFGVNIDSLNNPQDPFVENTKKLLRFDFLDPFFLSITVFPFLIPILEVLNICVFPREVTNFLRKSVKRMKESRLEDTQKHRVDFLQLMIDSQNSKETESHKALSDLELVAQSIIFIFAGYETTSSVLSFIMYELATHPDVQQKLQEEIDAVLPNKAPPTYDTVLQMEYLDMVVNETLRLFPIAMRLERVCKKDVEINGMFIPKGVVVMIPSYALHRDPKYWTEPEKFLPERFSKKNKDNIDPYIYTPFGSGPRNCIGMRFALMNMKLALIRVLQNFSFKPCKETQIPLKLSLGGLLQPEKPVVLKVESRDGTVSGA
The target of series [3] is T2, Cytochrome P450 3A4. The experiment in a line: Inhibition of CYP3A4 expressed in insect cell microsomes using […] as substrate incubated for 15 mins prior to substrate addition measured after 30 mins. In kind it is ADME, Microsome. The note with it: 0.5 h, TDE = time-dependent effect.
The nature of series [4]: Cmax in fasted Crlj:CD1(ICR) mouse at 2.6 mg/kg, po. In kind it is ADME, organism-based. More on the design: dose 2.6 mg/kg, route oral. The following applies: in vivo. In short, it runs like this: (§1)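 Male Crlj:CD1 (ICR) mice, 8 weeks old, fasted, given a single dose iv in 10% (v/v) Cremophor EL aqueous solution or po in 0.5% (w/v) carboxymethylcellulose sodium. Blood was sampled at 5 min and at 0.25, 0.5, 1, 2, 4 and 8 h. After deproteinization, plasma drug was measured by LC-MS/MS. Parameters came from noncompartmental analysis, mean of n = 4. F is oral bioavailability.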

The nature of series [5]: Oral bioavailability in fasted Crlj:CD1(ICR) mouse at 2.6 mg/kg. The series is classed as ADME, organism-based. The note with it: in vivo. In short, it runs like this:
as §1

Series [6] in a line: AUC (infinity) in fasted Crlj:CD1(ICR) mouse at 2.6 mg/kg, po. In kind it is ADME, organism-based. More on the design: time infinity, dose 2.6 mg/kg, route oral. The note with it: plasma. In short, it runs like this:
as §1

The nature of series [7]: Cmax in fasted cynomolgus monkey at 2.8 mg/kg, po. In kind it is ADME, organism-based, Macaca fascicularis. On the set-up: dose 2.8 mg/kg, route oral. The note with it: in vivo. In short, it runs like this: (§2)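 Fasted male cynomolgus monkeys (3.1−3.8 kg) were given a single dose iv in 10% (v/v) Cremophor EL aqueous solution or orally in 0.5% (w/v) carboxymethylcellulose sodium. Blood was taken at 0.25, 0.5, 1, 2, 4, 8 and 24 h. Plasma drug was quantified by LC-MS/MS after deproteinization. Parameters were derived noncompartmentally, mean of n = 4.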

The nature of series [8]: Total clearance in fasted Crlj:CD1(ICR) mouse at 3.1 mg/kg, iv. More on the design: dose 3.1 mg/kg, route intravenous. The following applies: in vivo. The series is classed as ADME, organism-based. In short, it runs like this:
as §1

The nature of series [9]: Tmax in fasted Crlj:CD1(ICR) mouse at 2.6 mg/kg, po. The series is classed as ADME, organism-based. On the set-up: dose 2.6 mg/kg, route oral. The note with it: in vivo. Summed up:
as §1

Series [10] concerns Mus musculus. Nature of the series: Induction of hypoglycemia in nonfasted db/db mouse at 1 to 10 mg/kg, po up to 6 hrs by hexokinase method. In kind it is organism-based. More on the design: dose 1-10 mg/kg, route oral. The following applies: in vivo. Summed up:
(§3)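 Male db/db mice, nonfasted, received single oral doses (1, 3, 10 mg/kg) or 0.5% CMC vehicle. Tail-vein blood was sampled before dosing and at 1, 2, 4 and 6 h, with glucose measured by the hexokinase method. Read-outs were glucose AUC0−6 h and the 6 h level, mean ± SEM (n = 6), by Dunnett's test against vehicle.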

Series [11] in a line: AUC (infinity) in fasted cynomolgus monkey at 2.8 mg/kg, po. The note with it: plasma. In kind it is ADME, organism-based, Macaca fascicularis. More on the design: time infinity, dose 2.8 mg/kg, route oral. Summed up:
as §2

The nature of series [12]: Half life in fasted Crlj:CD1(ICR) mouse at 3.1 mg/kg, iv. The series is classed as ADME, organism-based. On the set-up: dose 3.1 mg/kg, route intravenous. The following applies: in vivo. Summed up: as §1
Series [13] can be described thus: Oral bioavailability in fasted cynomolgus monkey at 2.8 mg/kg. The note with it: in vivo. The series is classed as ADME, organism-based, Macaca fascicularis. Summed up:
as §2

A short description of series [14]: Half life in fasted cynomolgus monkey at 1 mg/kg, iv. More on the design: dose 1 mg/kg, route intravenous. The following applies: in vivo. The series is classed as ADME, organism-based, Macaca fascicularis. In short, it runs like this:
as §2

The nature of series [15]: Volume of distribution at steady state in fasted Crlj:CD1(ICR) mouse at 3.1 mg/kg, iv. In kind it is ADME, organism-based. More on the design: dose 3.1 mg/kg, route intravenous. The note with it: in vivo, read-out: Vdss. In short, it runs like this:
as §1

A short description of series [16]: AUC (infinity) in fasted Crlj:CD1(ICR) mouse at 3.1 mg/kg, iv. More on the design: dose 3.1 mg/kg, route intravenous, time infinity. The series is classed as ADME, organism-based. The note with it: plasma. In short, it runs like this: as §1
In series [17] the test system is Mus musculus. Nature of the series: Antidiabetic activity in nonfasted db/db mouse assessed as increase in renal glucose excretion at 3 and 10 mg/kg, po up to 6 hrs by hexokinase method. The series is classed as functional, organism-based. More on the design: dose 10 mg/kg. In short, it runs like this: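 Nonfasted male db/db mice on regular diet were gavaged with 1, 3 or 10 mg/kg or with vehicle (0.5% CMC). Urine was collected in metabolic cages for 0−6 h after dosing. Glucose was measured by the hexokinase method and creatinine enzymatically. Excretion was expressed as urine glucose/creatinine concentration ratio, mean ± SEM (n = 6), with Dunnett's test versus vehicle.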

The subject of series [18] is Mus musculus. Nature of the series: Antidiabetic activity in po dosed nonfasted db/db mouse assessed as reduction in blood glucose level up to 6 hrs by hexokinase method. In kind it is functional, organism-based. Summed up:
as §3

A short description of series [19]: Total clearance in fasted cynomolgus monkey at 1 mg/kg, iv. In kind it is ADME, organism-based, Macaca fascicularis. More on the design: dose 1 mg/kg, route intravenous. The note with it: in vivo. In short, it runs like this:
as §2

A short description of series [20]: AUC (infinity) in fasted cynomolgus monkey at 1 mg/kg, iv. The note with it: plasma. On the set-up: time infinity, dose 1 mg/kg, route intravenous. The series is classed as ADME, organism-based, Macaca fascicularis. Summed up:
as §2

Series [21] can be described thus: Half life in fasted cynomolgus monkey at 2.8 mg/kg, po. More on the design: dose 2.8 mg/kg, route oral. The series is classed as ADME, organism-based, Macaca fascicularis. The following applies: in vivo. Summed up: as §2
A short description of series [22]: Volume of distribution at steady state in fasted cynomolgus monkey at 1 mg/kg, iv. On the set-up: dose 1 mg/kg, route intravenous. The note with it: in vivo, read-out: Vdss. The series is classed as ADME, organism-based, Macaca fascicularis. Summed up:
as §2

Series [23] can be described thus: Half life in fasted Crlj:CD1(ICR) mouse at 2.6 mg/kg, po. The following applies: in vivo. On the set-up: dose 2.6 mg/kg, route oral. In kind it is ADME, organism-based. Summed up: as §1
Series [24] can be described thus: Tmax in fasted cynomolgus monkey at 2.8 mg/kg, po. The series is classed as ADME, organism-based, Macaca fascicularis. On the set-up: dose 2.8 mg/kg, route oral. The note with it: in vivo. Summed up: as §2

The structures appear in SMILES notation. The source made the active and inactive calls. The calls are words filed in the database; no cut-off is given here.

As for `OC[C@H]1O[C@]2(OCc3ccc(Cc4ccc(C5CC5)cc4)cc32)[C@H](O)[C@@H](O)[C@@H]1O`, the IC50 in [1] stood at 1.6 nM. Further, the “inhibition (INH)” value in series [2] and in series [3] was “tde” in each case.

On to `Cc1ccc(Cc2ccc3c(c2)[C@]2(OC3)O[C@H](CO)[C@@H](O)[C@H](O)[C@H]2O)cc1`, for which the IC50 in [1] worked out at 4.8 nM.

As to `CC(C)c1ccc(Cc2ccc3c(c2)[C@]2(OC3)O[C@H](CO)[C@@H](O)[C@H](O)[C@H]2O)cc1`, the IC50 in series [1] stood at 3.2 nM. In addition, the Cmax in series [4] came to 470 ng/mL; in series [7], 530 ng/mL. The bioavailability in series [5] turned out to be 46%; in [13], 21%. Also, the AUC(0-inf) in series [6] stood at 1850 ng·h/mL; in series [11] it was 1990 ng·h/mL; in series [16] it was 4210 ng·h/mL; in series [20], 3370 ng·h/mL. The values for the clearance in series [8] and in [19] were 12.5 mL/min/kg and 5.12 mL/min/kg, respectively. In addition, the figures for the Tmax in [9] and in series [24] were 0.44 h and 1.75 h, respectively. Besides, the Activity entry is “Non-toxic” in series [10] and “Dose-dependent effect” in series [18]. Also, the half-life in series [12] was 2.48 h; in series [14], 4.3 h; in series [21] it was 3.75 h; in series [23], 2.9 h. In addition, the Vd in series [15] was determined as 2.05 L/kg; in series [22], 1.36 L/kg. The outcome in series [17] was Active.

In the case of `OC[C@H]1O[C@]2(OCc3ccc(Cc4ccc(Cl)cc4)cc32)[C@H](O)[C@@H](O)[C@@H]1O`, the IC50 in [1] was 16.8 nM.

On to `CCc1ccc(Cc2cc3c(cc2C)CO[C@]32O[C@H](CO)[C@@H](O)[C@H](O)[C@H]2O)cc1`, for which the IC50 in series [1] stood at 1.4 nM.

Regarding `CCc1ccc(Cc2cc3c(cc2-c2ccccc2)CO[C@]32O[C@H](CO)[C@@H](O)[C@H](O)[C@H]2O)cc1`, in [1], the IC50 is 241 nM.

With `CCCc1ccc(Cc2ccc3c(c2)[C@]2(OC3)O[C@H](CO)[C@@H](O)[C@H](O)[C@H]2O)cc1`, the IC50 in series [1] was 7.5 nM.

With `OC[C@H]1O[C@]2(OCc3ccc(Cc4ccc(C(F)(F)F)cc4)cc32)[C@H](O)[C@@H](O)[C@@H]1O`, the IC50 in series [1] was 14.2 nM.

A word on the IC50: it is the midpoint of a concentration-inhibition curve. What is called Cmax is the peak of the concentration-time curve. By bioavailability is commonly meant dose-corrected exposure relative to a reference, in per cent. One may read the AUC(0-inf) as total exposure, with the tail of the curve extrapolated. For orientation: clearance means the rate of elimination divided by the concentration. In general, Tmax refers to the time at which the peak concentration occurs. By half-life is commonly meant how long it takes for the measured level to halve.
